Results published in paper PMC11871924 (International Journal of Nanomedicine, 2025).

Experiments:
BSA = BSA (Bos taurus, UniProt P02769); assay type: binding, bovine; conditions: 2–10 μM quencher, BSA 2 μM
Summary of the method: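 BSA (2 μM) titrated with test compound at 0, 2, 4, 6, 8, 10 μM (0–20 μM for one reagent). Site competition used phenylbutazone, ibuprofen or digitoxin (2 μM final) added before the test compound. Steady-state BSA fluorescence was measured without and with quencher. Kq, Kb and n were calculated from the quenching formulas, taking biomolecule average lifetime as 10−8 s.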

[1] = test system: H22 orthotopic liver tumors; test: Mouse orthotopic H22 hepatocellular carcinoma model; assay type: in vivo, BALB/c mice
Summary of the method: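 Female BALB/c mice (6–8 weeks) received 106 log-phase H22 cells in matrix gel, injected into an exteriorised liver lobe via abdominal incision. At ~50 mm3 tumours, groups (n=5) received i.v. PBS (100 μL), 100 μL nanoparticles daily for 6 days, or oxaliplatin 5 mg/kg every two days ×3. Growth was imaged by IVIS after i.p. D-luciferin (200 μL, 15 mg/mL) on days 5, 10, 15. Body weight was recorded.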

[2] = test system: VX2 orthotopic liver tumors; test: Rabbit VX2 orthotopic liver tumor model, DSA-guided arterial infusion, PET/CT; assay type: in vivo, New Zealand White rabbits; conditions: n=4, mean ± s.d.
Summary of the method: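 New Zealand White rabbits (4 months, n=4/group) had 1 mm3 VX2 tumour blocks implanted in the left liver lobe under ultrasound, followed by i.m. penicillin for 3 days and CT sizing. DSA-guided hepatic arterial infusion delivered PBS, oxaliplatin or test nanoparticles (5 mg/kg), doses converted by body surface area. Tumour SUV was measured by PET/CT before and 7 days after infusion.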

Chain of BSA (P02769 25-607): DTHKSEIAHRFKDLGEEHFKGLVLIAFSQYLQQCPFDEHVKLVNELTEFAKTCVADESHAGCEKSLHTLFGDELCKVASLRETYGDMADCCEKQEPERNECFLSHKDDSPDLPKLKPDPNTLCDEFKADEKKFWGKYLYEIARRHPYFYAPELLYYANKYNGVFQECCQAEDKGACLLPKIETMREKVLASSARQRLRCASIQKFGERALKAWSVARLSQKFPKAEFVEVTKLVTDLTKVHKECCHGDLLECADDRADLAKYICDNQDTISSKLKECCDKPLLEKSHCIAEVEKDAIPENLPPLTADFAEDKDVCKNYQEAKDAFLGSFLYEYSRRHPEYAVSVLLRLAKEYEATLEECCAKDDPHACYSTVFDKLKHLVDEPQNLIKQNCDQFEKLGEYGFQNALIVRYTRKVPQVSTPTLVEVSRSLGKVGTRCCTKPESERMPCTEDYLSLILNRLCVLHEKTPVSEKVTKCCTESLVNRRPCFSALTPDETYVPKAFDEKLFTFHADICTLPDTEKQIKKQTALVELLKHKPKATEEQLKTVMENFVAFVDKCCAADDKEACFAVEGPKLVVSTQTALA

| Compound | Quenching of BSA Trp-214 fluorescence emission (BSA) | Body weight of some mice during treatment ([1]; decrease from the initial 20 g, oxaliplatin 5 mg/kg i.v. every two days ×3) | Effect on orthotopic tumors (in vivo imaging) ([1]; mouse orthotopic H22 model, i.v., n=5) | Tumor standardized uptake value (SUV) before treatment [2] |
| --- | --- | --- | --- | --- |
| Ir(ppy)2-diimi dazole [Ir-diim] | could quench | – | – | – |
| O=C1[O][Pt]2([NH][C@@H]3CCCC[C@H]3[NH]2)[O]C1=O [oxaliplatin] | – | 13 g | effectively inhibited | 5.44±0.43 |
